Active and inactive are the calls of the source. The rule behind the calls is not given here.
Experiments:
[1] = system: Hepatitis B virus; assay: Antiviral activity against HBV infected in human HepG2.2.15 cells assessed as reduction in cytoplasmic DNA synthesis by reed and munch method; assay type: functional, organism-based
In short: (§1)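 HepG 2.2.15 cells; IC50 is the concentration giving 50% inhibition of cytoplasmic HBV-DNA synthesis; CC50 comes from a CPE (cytopathic effect) cytotoxicity assay in the same cells. Both were derived by the Reed & Muench method, and each experiment was run at least twice separately. SI = CC50/IC50.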

[2] = Cytotoxicity against human HepG2.2.15 cells infected with HBV; assay type: cell-based, HepG2 2.2.15; in short: as §1
[3] = Selectivity index, ratio of CC50 for human HepG2.2.15 cells to IC50 for HBV infected in human HepG2.2.15 cells; assay type: toxicity, cell-based; settings: read-out: Ratio CC50/IC50; in short: as §1
[4] = Toxicity against Pekin duck infected with HBV assessed as change in body weight at 0.2 to 0.4 mmol/kg, […] for 14 days and measured every day during compound dosing; assay type: organism-based; settings: anas platyrhynchos, in vivo, po, 336 h
In short: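 DHBV-infected ducks, six per group, were gavaged twice daily at 0.1, 0.2 or […], with vehicle groups of 0.5% CMC-Na or water; 3TC was given orally once daily. Serum DHBV DNA was measured by real-time PCR on days 0, 7 and 14 and 3 days after dosing stopped, and body weight was monitored. Data are mean ± SD.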

[5] = system: Hepatitis B virus; assay: Antiviral activity against HBV infected in pekin duck assessed as reduction in serum viral DNA level at 0.4 mmol/kg, po once daily for 14 days and measured on days 7, 14 post treatment and on day 3 after treatment cessation by qRT-PCR analysis; assay type: functional, organism-based
[6] = system: HBV genotype D; assay: Antiviral activity against HBV genotype D hydrodynamically infected as pHBV1.3 mer plasmid carrying viral genome in C57BL/6 mouse assessed as reduction in serum viral DNA level at 0.1 to 1 mg/kg, po once daily and measured upto 6 days post treatment by qRT-PCR analysis; assay type: functional, organism-based; settings: hepatitis B virus genotype D
In short: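 C57BL/6 mice received the HBV 1.3mer plasmid by hydrodynamic tail-vein injection. From one day later they were dosed by oral gavage twice daily at […], with vehicle groups of 20% Kolliphor HS 15 or water; ETV was given once daily. There were 5-6 mice per group. Serum HBV DNA was measured by real-time PCR on days 0, 2, 4 and 6, and body weight was tracked over the 6 days.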

[7] = Toxicity against C57BL/6 mouse hydrodynamically infected with pHBV1.3 mer plasmid carrying HBV genotype D assessed as change in body weight at 0.1 to 1 mg/kg, po once daily and measured upto 6 days post treatment; assay type: organism-based; settings: in vivo, 144 h
[8] = AUC(0 to infinity) in Sprague-Dawley rat at 20 mg/kg, po administered as single dose and measured after 0.25 to 24 hrs by HPLC analysis; assay type: ADME, organism-based; design: dose 20 mg/kg, time infinity, route oral; settings: in vivo
In short: (§2)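 Male/female unspecified SD rats, n = 3 per group, received a single dose of TFV at 20 mg/kg by mouth or 5 mg/kg intravenously. Prodrugs were given orally at an equimolar […]. PK parameters were calculated for the released TFV and reported as means.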

[9] = Tmax in Sprague-Dawley rat at 20 mg/kg, po administered as single dose and measured after 0.25 to 24 hrs by HPLC analysis; assay type: ADME, organism-based; settings: in vivo; in short: as §2
[10] = Oral bioavailability in Sprague-Dawley rat at 20 mg/kg administered as single dose and measured after 0.25 to 24 hrs by HPLC analysis; assay type: ADME, organism-based; settings: in vivo; in short: as §2
[11] = Half-life in Sprague-Dawley rat at 5 mg/kg, iv; assay type: ADME, organism-based; settings: in vivo; in short: as §2
[12] = AUC(0 to infinity) in Sprague-Dawley rat at 5 mg/kg, iv; assay type: ADME, organism-based; design: dose 5 mg/kg, route intravenous, time infinity; settings: in vivo; in short: as §2
[13] = Half-life in Sprague-Dawley rat at 20 mg/kg, po administered as single dose and measured after 0.25 to 24 hrs by HPLC analysis; assay type: ADME, organism-based; settings: in vivo; in short: as §2
[14] = Clearance in Sprague-Dawley rat at 5 mg/kg, iv; assay type: ADME, organism-based; settings: in vivo; in short: as §2
[15] = Cmax in Sprague-Dawley rat at 20 mg/kg, po administered as single dose and measured after 0.25 to 24 hrs by HPLC analysis; assay type: ADME, organism-based; design: dose 20 mg/kg, route oral; settings: in vivo; in short: as §2
[16] = system: HBV genotype D; assay: Antiviral activity against HBV genotype D hydrodynamically infected as pHBV1.3 mer plasmid carrying viral genome in C57BL/6 mouse assessed as log10 reduction in serum viral DNA level at 0.10 to 0.50 mmol/kg/day, po via gavage administered as twice daily dosage and measured on day 4 post treatment by qRT-PCR analysis; assay type: functional, hepatitis B virus genotype D
In short: (§3)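 C57BL/6 mice were hydrodynamically injected with HBV 1.3mer plasmid. From one day later (day 0), they were gavaged twice daily at […] or with vehicle; ETV was given orally once daily; n = 5-6 per group. Blood was taken at days 0, 2, 4 and 6, and serum HBV DNA was measured by real-time PCR. Body weight was recorded over 6 days of treatment. Significance was set against vehicle.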

[17] = Toxicity against Pekin duck infected with HBV assessed as change in body weight at 0.1 to 0.4 mmol/kg, po twice daily for 14 days administered via gavage and measured every day during compound dosing; assay type: organism-based; settings: anas platyrhynchos, in vivo, 336 h
In short: (§4)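 DHBV-infected ducks, six per group, were gavaged twice daily at 0.1, 0.2 or […] or with vehicle (0.5% CMC-Na or water); 3TC was given orally once daily. Blood was collected at day 0 (pretreatment), day 7, day 14 and 3 days after cessation. Serum DHBV DNA was extracted and quantified by real-time PCR. Body weight was monitored during treatment. Comparison was against vehicle.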

[18] = system: Hepatitis B virus; assay: Antiviral activity against HBV infected in pekin duck assessed as reduction in serum viral DNA level administered via oral gavage twice daily for 14 days and measured on day 14 post treatment and on day 3 after treatment cessation by qRT-PCR analysis; assay type: functional, organism-based; in short: as §4
[19] = system: Hepatitis B virus; assay: Potency index, ratio of Lamivudine IC50 to compound IC50 for antiviral activity against HBV infected in human HepG2.2.15 cells; assay type: functional
[20] = system: HBV genotype D; assay: Antiviral activity against HBV genotype D hydrodynamically infected as pHBV1.3 mer plasmid carrying viral genome in C57BL/6 mouse assessed as reduction in serum viral DNA level administered via oral gavage twice daily and measured upto 6 days post treatment by qRT-PCR analysis; assay type: functional, organism-based; settings: hepatitis B virus genotype D; in short: as §3
[21] = system: Hepatitis B virus; assay: Potency index, ratio of TFV IC50 to compound IC50 for antiviral activity against HBV infected in human HepG2.2.15 cells; assay type: functional
[22] = system: Rattus norvegicus; assay: Ratio of compound oral bioavailability in Sprague-Dawley rat at 45.5 mg/kg administered as single dose to TDF oral bioavailability in Sprague-Dawley rat at 44.3 mg/kg administered as single dose by HPLC analysis; assay type: ADME, organism-based; settings: in vivo
In short: (§5)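 SD rats received a single oral dose at equimolar […] (TFV 20 mg/kg); intravenous TFV was given at 5 mg/kg. PK parameters were derived from plasma TFV, including oral bioavailability F; n = 3 per group.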

[23] = system: Rattus norvegicus; assay: Ratio of compound oral bioavailability in Sprague-Dawley rat at 45.5 mg/kg administered as single dose to TFV oral bioavailability in Sprague-Dawley rat at 20 mg/kg administered as single dose by HPLC analysis; assay type: ADME, organism-based; settings: in vivo; in short: as §5

Structure (SMILES) | IC50 [1] | CC50 [2] | selectivity ratio [3] | also measured
CC[C@H](C)[C@H](N)C(=O)OCCCOP(=O)(CO[C@H](C)Cn1cnc2c(N)ncnc21)OCCCOC(=O)[C@@H](N)[C@@H](C)CC | > 49.6 µM | 315 µM | – | –
Nc1ccn([C@@H]2CS[C@H](CO)O2)c(=O)n1 [LAMIVUDINE] | 2.22 µM | > 218 µM | > 98 | Activity [4]: Non-Toxic; inhibition [5]: Active
CC(C)C[C@H](N)C(=O)OCCOP(=O)(CO[C@H](C)Cn1cnc2c(N)ncnc21)OCCOC(=O)[C@@H](N)CC(C)C | > 13 µM | 218 µM | – | –
C=C1[C@H](CO)[C@@H](O)C[C@@H]1n1cnc2c(=O)[nH]c(N)nc21.O [ENTECAVIR] | – | – | – | inhibition [6]: Active; Activity [7]: Non-Toxic
C[C@H](Cn1cnc2c(N)ncnc21)OCP(=O)(OCCOC(=O)[C@@H](N)Cc1ccccc1)OCCOC(=O)[C@@H](N)Cc1ccccc1 | 2.93 µM | 315 µM | 97 | –
CC(C)[C@H](N)C(=O)OCCOP(=O)(CO[C@H](C)Cn1cnc2c(N)ncnc21)OCCOC(=O)[C@@H](N)C(C)C | 2.6 µM | 218 µM | 84 | –
C[C@H](Cn1cnc2c(N)ncnc21)OCP(=O)(O)O [TENOFOVIR ANHYDROUS] | 16 µM | 435 µM | 27 | AUC(0-inf) [8]: 0.888 µg·h/mL; Tmax [9]: 0.833 h; bioavailability [10]: 1.41%; half-life [11]: 10.2 h; AUC(0-inf) [12]: 15.8 µg·h/mL; half-life [13]: 3.56 h; clearance [14]: 0.321 L/h/kg; Cmax [15]: 0.207 µg/mL
CC[C@H](C)[C@H](N)C(=O)OCCOP(=O)(CO[C@H](C)Cn1cnc2c(N)ncnc21)OCCOC(=O)[C@@H](N)[C@@H](C)CC | 12.2 µM | 294 µM | 24 | –
CC(C)C[C@H](N)C(=O)OCCCOP(=O)(CO[C@H](C)Cn1cnc2c(N)ncnc21)OCCCOC(=O)[C@@H](N)CC(C)C | 4.22 µM | 218 µM | 47 | –
CC(C)[C@H](N)C(=O)OCCCOP(=O)(CO[C@H](C)Cn1cnc2c(N)ncnc21)OCCCOC(=O)[C@@H](N)C(C)C | > 3.24 µM | 51.9 µM | – | –
CC(C)OC(=O)OCOP(=O)(CO[C@H](C)Cn1cnc2c(N)ncnc21)OCOC(=O)OC(C)C.O=C(O)/C=C/C(=O)O [TENOFOVIR DISOPROXIL FUMARATE] | 0.85 µM | 20.7 µM | 24 | log(activity) [16]: 1.7; Activity [17]: Non-Toxic; inhibition [18]: Dose-dependent effect
CC(C)[C@H](N)C(=O)OCOP(=O)(CO[C@H](C)Cn1cnc2c(N)ncnc21)OCOC(=O)[C@@H](N)C(C)C.Cl | 0.71 µM | 57.3 µM | 80 | Ratio IC50 [19]: 3; log(activity) [16]: 1.1; inhibition [20]: Dose-dependent effect; Activity [17]: Non-Toxic; Ratio IC50 [21]: 22; Ratio [22]: 3; Ratio [23]: 7; inhibition [18]: Dose-dependent effect

Reference: ChEMBL document CHEMBL4396904, “Design, Synthesis, and Anti-HBV Activity of New Bis(l-amino acid) Ester Tenofovir Prodrugs” (ACS Med Chem Lett, 2019)
